Publication PMC10834355 (Cell metabolism, 2023)
Read-outs that look alike come from different tables or passages of the source.

Assays:
human β-cell = settings: ref El Ouaamari et al., 2016; cited from earlier work
[1] = molecular target: porcine pancreatic elastase (pPE) (Sus scrofa, UniProt P00772); assay: Absorbance-based protease activity assay, pPE; format: biochemical
Outline: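 Porcine pancreatic elastase (500 ng) was combined with 15 two-fold dilutions of test compound, starting at 20 μM. Controls were enzyme-free blank wells and enzyme-plus-DMSO wells. After 3 min at 37°C, N-methoxysuccinyl-Ala-Ala-Pro-Val-p-nitroanilide substrate was added. After 2 h at 37°C, absorbance at 405 was read every 15 s for 21 reads (5 min).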

[2] = molecular target: human pancreatic elastase (PE); assay: Absorbance-based protease activity assay, human PE; format: biochemical; settings: read-out: IC50 PE
Outline: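 Human pancreatic elastase (500 ng) mixed with 15 two-fold dilutions of test compound starting at 20 μM. Blank (no-enzyme) and DMSO wells serve as controls. Preincubated 3 min at 37°C, then N-methoxysuccinyl-Ala-Ala-Pro-Val-p-nitroanilide added. After 2 h at 37°C, absorbance read at 405 nm, 21 reads over 5 min. IC50 derived from the dilution series.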

Ins+ cells = assay: β-cell regeneration after metronidazole ablation in Tg; format: in vivo, zebrafish (Danio rerio); settings: added to growth medium 4–6 dpf, vs DMSO
Outline: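 Tg(ins:flag-NTR);Tg(tp1:H2BmCherry) zebrafish larvae had β-cells ablated in E3 medium with 10 mM metronidazole, 1% DMSO and 0.2 mM 1-phenyl-2-thiourea from 3 to 4 dpf. From 4 to 6 dpf, larvae were exposed to DMSO or test compound in the medium. Larvae then euthanized, fixed, immunostained with anti-insulin (1:100), imaged and Ins+ cells counted.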

[3] = molecular target: T1, human neutrophil elastase (NE) (Homo sapiens, UniProt P08246); assay: Absorbance-based protease activity assay, human NE; format: biochemical
T1 sequence (P08246 30-267): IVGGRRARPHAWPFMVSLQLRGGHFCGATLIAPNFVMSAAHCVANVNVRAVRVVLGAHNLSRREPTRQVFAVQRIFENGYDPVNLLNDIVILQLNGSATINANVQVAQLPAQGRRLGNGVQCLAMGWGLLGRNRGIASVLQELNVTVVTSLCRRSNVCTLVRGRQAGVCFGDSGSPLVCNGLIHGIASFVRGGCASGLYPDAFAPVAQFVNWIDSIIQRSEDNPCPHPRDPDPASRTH

HFD mice = assay: High-fat diet insulin-resistant mice, osmotic pump treatment; format: in vivo, C57BL6/J mice
Outline: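 Male C57BL6/J mice, obtained at 4 weeks old, kept on low-fat or high-fat diet for 24 weeks. From week 20, weight-matched animals received vehicle (DMSO) or test compound at 30 or 300 μg/kg/day for 28 days by subcutaneous osmotic pump; low-fat mice got vehicle. GTT, ITT and in vivo GSIS at weeks 0 and 4; insulin by ELISA. Pancreas sections used for immunofluorescent β-cell proliferation and mass.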

human islets [4] = assay: Phospho-antibody microarray; format: cell-based; settings: 30 min
Outline: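 Human islets cultured overnight in Miami Media #1A at 37°C, 5% CO2. 200 hand-picked islet equivalents collected after 10- or 30-min stimulation and processed for the phospho-antibody array.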

EndoC-βH3 cells = assay: Viability assays; format: cell-based, human
Outline: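 EndoC-βH3 cells exposed to 1 μM tamoxifen for 21 days, then 14 days wash-out. Starved overnight in 2.8 mM glucose medium and stimulated in 2.8 mM glucose with 0.1% BSA. Cells then trypsinized and labelled with EdU 5 μM for 3 h at 37°C, plus Annexin V. Up to 10,000 cells counted by flow cytometry. Caspase-3 activity measured colorimetrically at 405 nm.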

[5] = system: HCV-infected individuals with diabetes; settings: ref Davis et al., 2017; Tallón de Lara et al., 2014; cited from earlier work
human β-cells = assay: Proliferation; format: cell-based; settings: 24 h, non-diabetic human islets
EndoC-βH1 cells [6] = assay: Brillouin microscopy of cell stiffness; format: cell-based, human; settings: PE 250 ng/ml, or PE + telaprevir (750 nm), 24 hr
Outline: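 After 24 hr incubation, stiffness of 12 cells per condition mapped by confocal Brillouin microscopy: 780 nm single-frequency laser, virtually imaged phase array spectrometer, non-contact longitudinal mechanical read-out.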

EndoC-βH1 cells [7] = assay: Static glucose-stimulated insulin secretion assay; format: cell-based, human
Outline: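 EndoC-βH1 cells kept overnight in 2.8 mM glucose DMEM growth medium with vehicles (PBS, DMSO), PE 500 ng/ml and/or test compound 1.5 μM. Preincubated 1 hr in KRB (NaCl 115, NaHCO3 24, KCl 5, MgCl2 1, CaCl2 1, HEPES 10 mM; 0.2% BSA) at 2.8 mM glucose. Then 1 hr in KRB at 2.8 or 11.1 mM glucose with PE ± test compound. DNA content measured.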

human islets [8] = assay: Western Blotting of phosphoproteins in human islets; format: cell-based; settings: telaprevir 1.5 or 150 μM for 30 min
Outline: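 Human islets cultured overnight in Miami Media #1A at 37°C, 5% CO2, then exposed to test compound for 30 min. RIPA lysates with protease and phosphatase inhibitors, protein by BCA, immunoblotted with phospho-specific and total antibodies.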

[9] = system: primary human β-cell cultures; assay: Viability assay in dispersed human islet cells; format: cell-based
Outline: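 Human islets dispersed with TrypLE for 30 min at 37°C, neutralized with FBS, seeded on ECM/fibronectin and left overnight. Pretreated 24 h with water or FSLLRY-NH2 plus EdU 10 μM, then 24 h with vehicles or compounds plus EdU 10 μM. β-cells labelled with DA-ZP1; EdU Click-iT Alexa 647 and APC Annexin V. ≥4000 live (Zombie NIR-negative) cells counted by flow cytometry.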

EndoC-βH1 cells [10] = assay: Phospho-PAK1 Western Blotting; format: cell-based, human
Outline: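 EndoC-βH1 cells transfected with scramble oligo or siFAK, or with empty vector or C-terminal 3X FLAG-tagged PTK2 cDNA (lipofectamine). Cells starved overnight in growth medium with 2.8 mM glucose, then stimulated in 2.8 mM glucose plus 0.1% BSA with PBS or PE ± test compound. siFAK cells treated 30 min. RIPA lysates with protease/phosphatase inhibitors, BCA assay, immunoblot for PAK1 S144 and total PAK1.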

human cathepsin G = molecular target: T2, human cathepsin G (Homo sapiens, UniProt P08311); assay: Absorbance-based protease activity assay, human cathepsin G; format: biochemical
T2 sequence (P08311 21-255): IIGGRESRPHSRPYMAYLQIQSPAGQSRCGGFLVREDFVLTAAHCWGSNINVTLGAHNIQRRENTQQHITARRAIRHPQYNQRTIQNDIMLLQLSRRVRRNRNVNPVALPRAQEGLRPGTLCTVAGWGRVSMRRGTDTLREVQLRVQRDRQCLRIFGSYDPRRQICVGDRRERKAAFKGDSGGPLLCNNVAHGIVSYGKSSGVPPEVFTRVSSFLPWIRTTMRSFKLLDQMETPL
Outline: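 Human cathepsin G (500 ng) combined with 15 two-fold dilutions of test compound from 20 μM; blank and DMSO wells included. After 3 min at 37°C, succinyl-Ala-Ala-Pro-Phe-p-nitroanilide substrate added and absorbance at 405 nm read immediately, 21 reads over 5 min.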

[11] = system: transplanted human islets; format: in vivo, NSG mice; settings: 4 weeks
Outline: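 Male 8–10-week NSG mice received 1000 hand-picked human islet equivalents under the kidney capsule. After engraftment, vehicle (DMSO) or test compound was given by osmotic pump for 28 days. Grafts fixed overnight at 4°C in zinc formalin and cut as 5-μm paraffin serial sections. Sections co-stained for Ki67 or pHH3 with insulin and DAPI; cell death by TUNEL.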

EndoC-βH1 cells [12] = assay: Phospho-ERK1/2 Western Blotting; format: cell-based, human; settings: PE +/− telaprevir for 30 min
[13] = telaprevir HD 300 μg/kg/day, osmotic pumps

porcine pancreatic elastase (pPE), sequence (P00772 27-266): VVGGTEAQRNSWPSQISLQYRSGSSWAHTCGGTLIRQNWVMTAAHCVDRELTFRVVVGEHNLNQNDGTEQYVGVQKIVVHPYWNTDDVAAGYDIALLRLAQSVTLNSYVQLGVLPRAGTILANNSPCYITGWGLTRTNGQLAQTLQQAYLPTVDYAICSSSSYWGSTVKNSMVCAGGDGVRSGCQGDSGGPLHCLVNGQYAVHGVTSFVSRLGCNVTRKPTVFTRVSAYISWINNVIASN

Molecule: CC(C)[C@@H]1C(=O)N(S(C)(=O)=O)[C@@H]2CCN(C(=O)/C=C/CN3CCCCC3)[C@H]21.Cl [GW311616A]
- human β-cell proliferation (human β-cell): enhance human β-cell proliferation

Molecule: CC(C)(C)C(=O)Oc1ccc(S(=O)(=O)Nc2ccccc2C(=O)NCC(=O)O)cc1 [sivelestat]
- human β-cell proliferation (human β-cell): enhance human β-cell proliferation
- IC50 [1]: 2000 nM
- IC50 [2]: 2300 nM
- Ins+ cells after β-cell ablation (Ins+ cells): trend towards an increase

Molecule: C[C@@H](O)[C@H]1C(=O)N2C(C(=O)O)=C(SC3CN(C4=NCCS4)C3)[C@H](C)[C@H]12 [tebipenem]
- IC50 [3]: 33600 nM
- IC50 [1]: 107000 nM
- IC50 [2]: 3600 nM

Molecule: CCC[C@H](NC(=O)[C@@H]1[C@H]2CCC[C@H]2CN1C(=O)[C@@H](NC(=O)[C@@H](NC(=O)c1cnccn1)C1CCCCC1)C(C)(C)C)C(=O)C(=O)NC1CC1 [telaprevir]
- insulin sensitivity or GSIS (HFD mice; 4-week time point, vs HFD vehicle): did not affect
- glucose tolerance (HFD mice; high dose 300 μg/kg/day, week 4, vs HFD vehicle): improvement in glucose tolerance
- random-fed blood glucose levels or body weights (HFD mice; telaprevir 30 or 300 μg/kg/day vs HFD vehicle): did not exhibit differences
- area under the curve during GTT (HFD mice; telaprevir HD 300 μg/kg/day): statistically similar to the LFD vehicle group, although not significantly different from vehicle-HFD mice
- β-cell mass (HFD mice; telaprevir HD 300 μg/kg/day vs HFD vehicle): significantly higher β-cell mass
- 4 h fasting C-peptide and fasting blood glucose (HFD mice; telaprevir HD, after 4-week treatment compared to week 0): lowered
- β-cell mass (HFD mice; telaprevir LD 30 μg/kg/day vs HFD vehicle): comparable
- β-cell size (HFD mice; telaprevir LD and HD vs HFD vehicle): slightly lower β-cell size
- protease-activated receptor (PARs) signaling cascade (human islets [4]): significantly modulated
- regeneration levels and survival of siFAK FSLLRY-treated cells (EndoC-βH3 cells; PE + telaprevir): restored
- proliferation/apoptosis ratio (β-cell viability) in scramble cells (EndoC-βH3 cells; tamoxifen-treated EndoC-βH3, PE, or PE + telaprevir): boosted β-cell viability levels even higher than control cells
- HbA1C levels [5]: reduce
- circulating C-peptide [5]: increase
- IC50 [3]: 3600 nM
- concentrations that partially inhibit human NE activity [3]: > 10 µM
- IC50 ([1]; read-out: IC50 pPE): 40.2 nM
- proliferation of other islet cell types, including α-cells and δ-cells (human β-cells): did not significantly stimulate proliferation
- β-cell apoptosis (TUNEL) (human β-cells; telaprevir at 100 μg/ml): significantly reducing apoptosis
- β-cell proliferation (Ki67 or pHH3), increase compared to control (human β-cells; telaprevir at 100 μg/ml): ~ 3 fold
- Brillouin frequency shift (stiffness) (EndoC-βH1 cells [6]): completely reverse these effects
- IC50 [2]: 15.8 nM
- glucose responsiveness (GSIS) in cells treated with PE (EndoC-βH1 cells [7]; PE 500 ng/ml + telaprevir 1.5 μM): restore glucose responsiveness
- β-cell function (GSIS) in the absence of PE (EndoC-βH1 cells [7]; telaprevir 1.5 μM alone): maintained normal function
- phosphorylation levels of PAK1, PTK2B and ERK1/2 (human islets [8]): up-regulated
- β-cell viability (EdU+/Annexin V+ in DA-ZP1+ cells) ([9]; PE +/− telaprevir for 24 h): significantly improved β-cell survival
- phospho-PAK1 levels in scramble cells (EndoC-βH1 cells [10]; 30 min, PE vs PBS, or PE + telaprevir at high dose vs PE alone): significantly increasing phosphorylation of PAK1
- phosphorylated PAK1 in siFAK cells (EndoC-βH1 cells [10]; PE + telaprevir vs PE-treated siFAK samples, 30 min): significantly decreased
- phospho-PAK1 levels in EV (empty vector) cells (EndoC-βH1 cells [10]; PE, or PE + telaprevir): restored
- inhibition of human cathepsin G (human cathepsin G): virtually no effect
- blood glucose (random-fed or fasting) levels, body weight, glucose sensitivity or human C-peptide levels ([11]; 30 or 300 μg/kg/day, vs vehicle): did not observe differences between groups
- Ki67+ β-cells in human grafts [11, 13]: increase
- TUNEL+ β-cells in human grafts [11, 13]: decrease
- phospho-ERK1/2 levels (EndoC-βH1 cells [12]): significantly increased phospho-ERK1/2 levels
- Ins+ cells after β-cell ablation (Ins+ cells): significant increase

Molecule: FSLLRY-NH2
- capacity of telaprevir to counteract the detrimental effects of PE in FSLLRY-NH2 treated cells ([9]; FSLLRY-NH2 pre-incubation, PE + telaprevir 24 h): impaired

B1: SerpinB1: endogenous protease (elastase) inhibitor derived from the liver that promotes human β-cell proliferation (protein, UniProt P30740 1-379, looked up)
Leukocyte elastase inhibitor: MEQLSSANTRFALDLFLALSENNPAGNIFISPFSISSAMAMVFLGTRGNTAAQLSKTFHFNTVEEVHSRFQSLNADINKRGASYILKLANRLYGEKTYNFLPEFLVSTQKTYGADLASVDFQHASEDARKTINQWVKGQTEGKIPELLASGMVDNMTKLVLVNAIYFKGNWKDKFMKEATTNAPFRLNKKDRKTVKMMYQKKKFAYGYIEDLKCRVLELPYQGEELSMVILLPDDIEDESTGLKKIEEQLTLEKLHEWTKPENLDFIEVNVSLPRFKLEESYTLNSDLARLGVQDLFNSSKADLSGMSGARDIFISKIVHKSFVEVNEEGTEAAAATAGIATFCMLMPEENFTADHPFLFFIRHNSSGSILFLGRFSSP
- human β-cell proliferation (human β-cell): promotes human β-cell proliferation
